The values below come from the RNAGym collection of RNA variant scans (doi:10.1002/anie.201605470).

B1: Osa-1-4 twister ribozyme (parent)
chain: CCGCCUAACACUGCCAAUGCCGGUCCCAAGCCCGGAUAAAAGUGGAGGGGGCGG

In this data set the parent is B1. Briefly: self-cleavage, relative activity (ratio to wild type); higher = more cleavage; co-transcriptional. In a few lines:
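A DNA template for a 54-nucleotide Oryza sativa twister ribozyme was synthesised with 97 % wild-type base and 1 % of each other base at the 48 positions downstream of the cleavage site. It was transcribed in vitro for 2 h at 37 °C, allowing co-transcriptional self-cleavage, then reverse-transcribed with a template-switching oligonucleotide, PCR-amplified and deep-sequenced. Cleavage status was scored from reads with or without upstream sequence. Relative activity is fraction cleaved normalised to wild type.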
As to CCGCCUAACACUGCCAAUGCCAGUCCCAAGCCUGGAUAAAAGUGGAGGGGGCGG [C33U G22A], the self-cleavage was 1.08.

For CCGCCUAACACUGCCAAUGCCUGUCCCAAGCCUGGAUAAAAGUGGAGGGGGCGG [C33U G22U], the self-cleavage was 1. The figure for CCGCCUAACACUGCCAAUGCCCGUCCCAAGCCUGGAUAAAAGUGGAGGGGGCGG [C33U G22C] is 0.45.

Turning to CCGCCUAACACUGCCAAUGCCGGUCCCAAGCCGGGAUAAAAGUGGAGGGGGCUG [C33G G53U], the self-cleavage was determined as 0.04.

Consider CCGCCUAACACUGCCAAUGCCGGUCCCAAGCCGGGAUAAAAGUGGAGGGGGCAG [C33G G53A], for which the self-cleavage was determined as 0.08. On to CCGCCUAACACUGCCAAUGCCGGUCCCAAGCCGGGAUAAAAGUGGAGGGGGCCG [C33G G53C], for which the self-cleavage came out at 0.03. On to CCGCCUAACACUGCCAAUUCCGGUCCCAAGCCUGGAUAAAAGUGGAGGGGGCGG [C33U G19U], for which the self-cleavage turned out to be 0.06.

CCGCCUAACACUGCCAAUCCCGGUCCCAAGCCUGGAUAAAAGUGGAGGGGGCGG [C33U G19C]: the self-cleavage was 0.02. Under CCGCCUAACACUGCCAAUACCGGUCCCAAGCCUGGAUAAAAGUGGAGGGGGCGG [C33U G19A] stands 0.17; under CCGCCUAACACUGCCAAUGCCGGUCCCAAGCCUGGAUAAAAGUGGAGAGGGCGG [C33U G48A], 0.07. Under CCGCCUAACACUGCCAAUGCCGGUCCCAAGCCUGGAUAAAAGUGGAGCGGGCGG [C33U G48C] stands 0.05; under CCGCCUAACACUGCCAAUGCCGGUCCCAAGCCUGGAUAAAAGUGGAGUGGGCGG [C33U G48U], 0.04; under CCGCCUAACACUGCCAAUGCCGGCCCCAAGCCGGGAUAAAAGUGGAGGGGGCGG [C33G U24C], 0.04. The figure for CCGCCUAACACUGCCAAUGCCGGACCCAAGCCGGGAUAAAAGUGGAGGGGGCGG [C33G U24A] is 0.04; for CCGCCUAACACUGCCAAUGCCGGGCCCAAGCCGGGAUAAAAGUGGAGGGGGCGG [C33G U24G] it is 0.01. In the case of CCGCCUAACACUGCCAAUGCCGGUCCCAAGCCUGGAUAAAAGUGGAGGGGGCGG [C33U], the self-cleavage was found to be 0.88. The figure for CCGCCUAACACUGCCAAUGCCGGUCCCAAGCCGGGAUAAAAGUGGACGGGGCGG [C33G G47C] is 0.03; for CCGCCUAACACUGCCAAUGCCGGUCCCAAGCCGGGAUAAAAGUGGAUGGGGCGG [C33G G47U] it is 0.02. The figure for CCGCCUAACACUGCCAAUGCCGGUCCCAAGCCGGGAUAAAAGUGGAAGGGGCGG [C33G G47A] is 0.03; for CCGCCUAACACUGCCAAUGCCGGUCCCAAGCCUGGAUAAAAGUGGAGGGGGUGG [C33U C52U] it is 0.99. CCGCCUAACACUGCCAAUGCCGGUCCCAAGCCUGGAUAAAAGUGGAGGGGGAGG [C33U C52A]: the self-cleavage is 0.84. The figure for CCGCCUAACACUGCCAAUGCCGGUCCCAAGCCUGGAUAAAAGUGGAGGGGGGGG [C33U C52G] is 0.88; for CCGCCUAACACUGCCAAUGCCGGUCCCAAGCCGGGAUAAAAGGGGAGGGGGCGG [C33G U43G] it is 0.06; for CCGCCUAACACUGCCAAUGCCGGUCCCAAGCCGGGAUAAAAGAGGAGGGGGCGG [C33G U43A] it is 0.06. Under CCGCCUAACACUGCCAAUGCCGGUCCCAAGCCGGGAUAAAAGCGGAGGGGGCGG [C33G U43C] stands 0.03. The figure for CCGCCUAACACUGCCAAUGCCGGUCCCAAGCCUGGAUAAAAGUGGAGGGGGCCG [C33U G53C] is 0.07. As for CCGCCUAACACUGCCAAUGCCGGUCCCAAGCCUGGAUAAAAGUGGAGGGGGCUG [C33U G53U], the self-cleavage amounted to 0.13.

On to CCGCCUAACACUGCCAAUGCCGGUCCCAAGCCUGGAUAAAAGUGGAGGGGGCAG [C33U G53A], for which the self-cleavage was 0.35.

For CCGCCUAACACUGCCAAUGCCGGUCCCAAACCUGGAUAAAAGUGGAGGGGGCGG [C33U G30A], the self-cleavage was determined as 0.04. As to CCGCCUAACACUGCCAAUGCCGGUCCCAAUCCUGGAUAAAAGUGGAGGGGGCGG [C33U G30U], the self-cleavage amounted to 0.03. The figure for CCGCCUAACACUGCCAAUGCCGGUCCCAACCCUGGAUAAAAGUGGAGGGGGCGG [C33U G30C] is 0.04; for CCGCCUAACACUGCCAAUGCCGGUCCCAAGCCUGGAUAAAAGUGGAGGGGCCGG [C33U G51C] it is 0.08; for CCGCCUAACACUGCCAAUGCCGGUCCCAAGCCUGGAUAAAAGUGGAGGGGUCGG [C33U G51U] it is 0.13.

On to CCGCCUAACACUGCCAAUGCCGGUCCCAAGCCUGGAUAAAAGUGGAGGGGACGG [C33U G51A], for which the self-cleavage came out at 0.35. The figure for CCGCCUAACACUGCCAAUGCCGGUCCCAAGCCUGGAUAAAAGUGGAAGGGGCGG [C33U G47A] is 0.08; for CCGCCUAACACUGCCAAUGCCGGUCCCAAGCCUGGAUAAAAGUGGACGGGGCGG [C33U G47C] it is 0.07.

Turning to CCGCCUAACACUGCCAAUGCCGGUCCCAAGCCUGGAUAAAAGUGGAUGGGGCGG [C33U G47U], the self-cleavage worked out at 0.07. With CCGCCUAACACUGCCAAUGCCGGUCCCAAGCCUGGAUAAAAUUGGAGGGGGCGG [C33U G42U], the self-cleavage is 0.07. The figure for CCGCCUAACACUGCCAAUGCCGGUCCCAAGCCUGGAUAAAACUGGAGGGGGCGG [C33U G42C] is 0.08; for CCGCCUAACACUGCCAAUGCCGGUCCCAAGCCUGGAUAAAAAUGGAGGGGGCGG [C33U G42A] it is 0.14; for CCGCCUAACACUGCCAAUGCCGGUCCCAAGCCGGGAUAAAAGUGGAGGGGGCGC [C33G G54C] it is 0.03. In the case of CCGCCUAACACUGCCAAUGCCGGUCCCAAGCCGGGAUAAAAGUGGAGGGGGCGA [C33G G54A], the self-cleavage was found to be 0.08.

On to CCGCCUAACACUGCCAAUGCCGGUCCCAAGCCGGGAUAAAAGUGGAGGGGGCGU [C33G G54U], for which the self-cleavage came out at 0.1.

On to CCGCCUAAGACUGCCAAUGCCGGUCCCAAGCCUGGAUAAAAGUGGAGGGGGCGG [C33U C9G], for which the self-cleavage came out at 0.3.

Regarding CCGCCUAAUACUGCCAAUGCCGGUCCCAAGCCUGGAUAAAAGUGGAGGGGGCGG [C33U C9U], the self-cleavage was determined as 0.39. Under CCGCCUAAAACUGCCAAUGCCGGUCCCAAGCCUGGAUAAAAGUGGAGGGGGCGG [C33U C9A] stands 0.2; under CCGCCUAACACUGCCAAUGCCGGUCCCAAGCCUGGAUAAAAGUGGAGGAGGCGG [C33U G49A], 0.08. The figure for CCGCCUAACACUGCCAAUGCCGGUCCCAAGCCUGGAUAAAAGUGGAGGUGGCGG [C33U G49U] is 0.08.
